According to ChEMBL document CHEMBL3616458, “Synthesis of chiral ND-322, ND-364 and ND-364 derivatives as selective inhibitors of human gelatinase” (Bioorg Med Chem, 2015):
Calls of active or inactive are those of the source. The rule behind the calls is not given here.

Key:
[1] = target: T1, Matrix metalloproteinase-9 (Homo sapiens, UniProt P14780); test: Inhibition of human full length MMP9 using Mca-Pro-Leu-Gly-Leu-Dap(Dnp)-Ala-Arg-NH2 as substrate at 10 uM incubated for 2 hrs prior to testing measured for 15 mins by fluorometric analysis relative to control
T1 sequence (P14780 whole entry): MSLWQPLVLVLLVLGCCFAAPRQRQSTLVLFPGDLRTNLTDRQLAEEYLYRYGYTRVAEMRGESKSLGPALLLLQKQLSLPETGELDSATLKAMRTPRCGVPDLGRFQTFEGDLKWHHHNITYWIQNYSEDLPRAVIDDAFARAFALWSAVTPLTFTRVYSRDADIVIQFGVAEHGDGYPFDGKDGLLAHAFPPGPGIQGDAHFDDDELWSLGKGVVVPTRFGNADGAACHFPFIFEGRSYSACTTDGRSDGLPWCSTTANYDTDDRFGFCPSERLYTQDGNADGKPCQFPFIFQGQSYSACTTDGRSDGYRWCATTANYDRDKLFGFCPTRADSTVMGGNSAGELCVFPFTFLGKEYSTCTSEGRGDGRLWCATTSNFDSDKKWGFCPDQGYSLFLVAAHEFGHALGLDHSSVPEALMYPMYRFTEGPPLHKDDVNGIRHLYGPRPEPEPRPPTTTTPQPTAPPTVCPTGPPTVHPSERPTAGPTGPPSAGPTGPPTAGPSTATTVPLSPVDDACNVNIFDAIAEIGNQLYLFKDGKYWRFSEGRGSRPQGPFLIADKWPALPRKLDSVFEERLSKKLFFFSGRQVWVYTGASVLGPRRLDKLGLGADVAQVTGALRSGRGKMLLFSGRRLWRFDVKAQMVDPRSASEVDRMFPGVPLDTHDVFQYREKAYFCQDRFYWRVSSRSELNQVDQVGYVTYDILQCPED
Procedure, shortened: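 MMP9 (3 nM) preincubated 2 h with inhibitor. Substrate hydrolysis was then followed for 15 min, ex 328/em 393 nm, in 50 mM HEPES pH 7.5, 150 mM NaCl, 5 mM CaCl2, 0.01% Brij-35 and 1% DMSO. Single-concentration screen gave % inhibition. […] Both were means of three experiments.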

[2] = target: T2, Aminopeptidase N (Sus scrofa) (UniProt P15145); test: Inhibition of porcine kidney microsomal APN using L-Leu-para-nitroanilide as substrate at 10 uM incubated for 2 hrs prior to substrate addition measured after 30 mins by plate reader analysis relative to control
T2 sequence (whole entry): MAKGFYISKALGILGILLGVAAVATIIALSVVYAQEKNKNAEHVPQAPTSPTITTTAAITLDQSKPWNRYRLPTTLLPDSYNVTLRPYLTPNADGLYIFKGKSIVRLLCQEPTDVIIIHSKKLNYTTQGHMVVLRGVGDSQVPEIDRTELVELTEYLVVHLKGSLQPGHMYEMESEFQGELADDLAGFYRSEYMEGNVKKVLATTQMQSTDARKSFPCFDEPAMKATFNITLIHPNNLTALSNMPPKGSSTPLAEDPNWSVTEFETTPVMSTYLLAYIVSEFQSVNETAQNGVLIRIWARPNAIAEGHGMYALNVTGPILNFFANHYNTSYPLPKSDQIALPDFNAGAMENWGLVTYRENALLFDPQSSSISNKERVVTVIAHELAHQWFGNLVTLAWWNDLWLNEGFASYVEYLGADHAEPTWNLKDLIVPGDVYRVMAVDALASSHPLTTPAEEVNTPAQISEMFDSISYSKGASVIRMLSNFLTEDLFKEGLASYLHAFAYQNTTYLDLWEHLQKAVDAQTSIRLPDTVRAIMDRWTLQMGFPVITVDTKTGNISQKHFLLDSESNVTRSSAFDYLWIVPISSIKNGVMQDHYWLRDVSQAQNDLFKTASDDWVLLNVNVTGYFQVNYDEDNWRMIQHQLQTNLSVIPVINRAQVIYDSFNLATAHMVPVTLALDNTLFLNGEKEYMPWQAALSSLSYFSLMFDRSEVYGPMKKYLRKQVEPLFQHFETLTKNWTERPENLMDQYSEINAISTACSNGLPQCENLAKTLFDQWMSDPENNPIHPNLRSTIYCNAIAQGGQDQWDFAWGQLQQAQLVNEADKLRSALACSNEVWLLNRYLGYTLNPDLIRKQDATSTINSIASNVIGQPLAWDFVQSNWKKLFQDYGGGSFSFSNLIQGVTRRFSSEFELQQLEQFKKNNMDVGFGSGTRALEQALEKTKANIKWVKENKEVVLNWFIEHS
Procedure, shortened: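 Porcine kidney microsomal aminopeptidase and inhibitors in 50 mM PBS pH 7.2, preincubated 2 h at 37 °C. L-Leu-p-nitroanilide substrate then added and incubated 30 min at 37 °C. Hydrolysis followed as absorbance change at 405 nm. Single-concentration % inhibition, mean of three experiments.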

[3] = target: Histone deacetylase (HDAC1 and HDAC2) (Homo sapiens) (UniProt Q13547+Q92769); test: Inhibition of HDAC1/2 in human HeLa cells using Boc-Lys (acetyl)-AMC as substrate at 10 uM incubated for 2 hrs prior to substrate addition measured after 30 mins by fluorescence assay relative to control; format: cell-based
Chain of Histone deacetylase (HDAC1 and HDAC2) (Homo sapiens) (Q13547 whole entry, looked up): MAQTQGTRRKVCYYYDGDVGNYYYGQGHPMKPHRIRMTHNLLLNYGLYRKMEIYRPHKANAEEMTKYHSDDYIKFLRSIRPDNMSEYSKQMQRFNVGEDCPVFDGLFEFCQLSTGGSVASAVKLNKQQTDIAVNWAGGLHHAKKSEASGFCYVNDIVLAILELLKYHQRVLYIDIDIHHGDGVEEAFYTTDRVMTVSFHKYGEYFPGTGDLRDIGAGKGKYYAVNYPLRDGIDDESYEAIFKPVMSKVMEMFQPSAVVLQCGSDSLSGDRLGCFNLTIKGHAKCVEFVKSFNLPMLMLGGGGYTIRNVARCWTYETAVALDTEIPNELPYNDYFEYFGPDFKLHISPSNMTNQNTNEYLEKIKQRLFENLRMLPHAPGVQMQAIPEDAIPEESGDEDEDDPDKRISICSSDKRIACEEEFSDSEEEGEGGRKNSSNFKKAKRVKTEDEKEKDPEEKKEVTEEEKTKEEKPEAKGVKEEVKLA
Chain of Histone deacetylase (HDAC1 and HDAC2) (Homo sapiens) (Q92769 whole entry, looked up): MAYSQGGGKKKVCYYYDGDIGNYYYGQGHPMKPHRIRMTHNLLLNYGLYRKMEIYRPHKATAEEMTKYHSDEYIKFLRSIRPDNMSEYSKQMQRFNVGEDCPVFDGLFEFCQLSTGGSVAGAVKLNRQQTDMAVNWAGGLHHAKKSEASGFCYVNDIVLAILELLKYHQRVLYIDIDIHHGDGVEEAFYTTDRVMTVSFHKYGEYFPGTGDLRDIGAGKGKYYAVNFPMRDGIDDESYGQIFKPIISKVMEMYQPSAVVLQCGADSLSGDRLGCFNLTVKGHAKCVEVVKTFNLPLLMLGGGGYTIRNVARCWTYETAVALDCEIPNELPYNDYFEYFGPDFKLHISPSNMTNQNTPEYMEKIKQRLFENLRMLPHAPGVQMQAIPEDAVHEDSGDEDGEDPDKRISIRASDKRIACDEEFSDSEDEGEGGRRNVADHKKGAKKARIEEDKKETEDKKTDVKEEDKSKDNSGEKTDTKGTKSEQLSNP
Procedure, shortened: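 HeLa nuclear extract (mainly HDAC1 and HDAC2) as enzyme source in 15 mM Tris–HCl pH 8.0 at 37 °C. Enzyme added to compound solutions, then Boc-Lys(acetyl)-AMC substrate and a further 30 min incubation. Developer containing trypsin and TSA added; fluorescence read 20 min later at 390/460 nm. Single-concentration % inhibition, mean of three experiments.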

[4] = target: 72 kDa type IV collagenase (Homo sapiens, UniProt P08253); test: Inhibition of human full length MMP2 using Mca-Pro-Leu-Gly-Leu-Dap(Dnp)-Ala-Arg-NH2 as substrate incubated for 2 hrs prior to testing measured for 15 mins by fluorometric analysis
Chain of 72 kDa type IV collagenase (P08253 whole entry): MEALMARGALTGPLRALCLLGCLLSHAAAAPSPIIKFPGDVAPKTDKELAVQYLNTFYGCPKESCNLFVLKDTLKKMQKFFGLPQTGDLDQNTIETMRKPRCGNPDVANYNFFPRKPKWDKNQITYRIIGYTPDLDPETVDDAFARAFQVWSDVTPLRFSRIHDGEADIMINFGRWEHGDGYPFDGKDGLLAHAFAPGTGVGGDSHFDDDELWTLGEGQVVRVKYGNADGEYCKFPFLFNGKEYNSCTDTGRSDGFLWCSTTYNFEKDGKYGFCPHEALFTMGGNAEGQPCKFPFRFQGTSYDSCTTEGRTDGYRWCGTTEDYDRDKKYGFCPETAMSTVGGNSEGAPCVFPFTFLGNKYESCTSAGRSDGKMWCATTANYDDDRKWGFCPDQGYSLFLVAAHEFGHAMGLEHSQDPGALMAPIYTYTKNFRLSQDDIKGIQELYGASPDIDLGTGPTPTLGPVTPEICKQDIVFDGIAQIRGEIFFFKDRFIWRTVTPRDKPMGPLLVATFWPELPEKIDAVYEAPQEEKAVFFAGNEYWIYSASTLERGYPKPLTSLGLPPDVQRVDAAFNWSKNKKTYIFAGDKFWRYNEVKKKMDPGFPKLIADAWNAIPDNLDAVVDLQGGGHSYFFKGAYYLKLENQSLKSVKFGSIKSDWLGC

[5] = target: T1, Matrix metalloproteinase-9; test: Inhibition of human full length MMP9 using Mca-Pro-Leu-Gly-Leu-Dap(Dnp)-Ala-Arg-NH2 as substrate incubated for 2 hrs prior to testing measured for 15 mins by fluorometric analysis

SMILES | inhibition [1] [%] | inhibition [2] | inhibition [3] | IC50 [4] [nM] | IC50 [5] [nM]
CC(=O)Nc1ccc(Oc2ccc(S(=O)(=O)C[C@@H]3CS3)cc2)cc1 | 91.1 | inactive | inactive |  | 
CC(=O)Nc1ccc(Oc2ccc([S+]([O-])C[C@@H]3CS3)cc2)cc1 (single isomer, unassigned) | 3.4 | inactive | inactive |  | 
CC(=O)Nc1ccc(Oc2ccc([S@@+]([O-])C[C@H]3CS3)cc2)cc1 | 34.4 | inactive | inactive |  | 
CC(=O)Nc1ccc(Oc2ccc(S(=O)(=O)C[C@H]3CS3)cc2)cc1 | 96.2 | inactive | inactive |  | 
CC(=O)Nc1ccc(Oc2ccc(S(=O)(=O)CC3CS3)cc2)cc1 (racemic) | 97.2 | inactive | inactive |  | 
CC(=O)Nc1ccc(Oc2ccc([S+]([O-])C[C@H]3CS3)cc2)cc1 (single isomer, unassigned) | 24.8 | inactive | inactive |  | 
CC(=O)Nc1ccc(Oc2ccc([S@@+]([O-])C[C@@H]3CS3)cc2)cc1 | 23.7 | inactive | inactive |  | 
Nc1ccc(Oc2ccc(S(=O)(=O)C[C@H]3CS3)cc2)cc1 | 97.4 | inactive | inactive |  | 
Nc1ccc(Oc2ccc(S(=O)(=O)C[C@@H]3CS3)cc2)cc1 | 98.3 | inactive | inactive |  | 
COc1ccc(S(=O)(=O)N(CC(=O)NO)CC(C)C)cc1 | 100 |  |  | 2 | 5.9
Nc1ccc(Oc2ccc(S(=O)(=O)CC3CS3)cc2)cc1 (racemic) | 96.7 | inactive | inactive |  | 
